Screening data: PubChem, several laboratories
NR2E3 ag-1: agonists of human nuclear receptor NR2E3; Q9Y5X4; GST-NR2E3/biotin-RetCOR TR-FRET, 1536-well; inhibition of corepressor binding, % at 4.78 µM; 320,000 compounds, 0.12% hits; AID 2300;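 active = percent inhibition above the cutoff of mean plus 3 SD of all tested compounds, set per screening campaign, cut at about 20% in these data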;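 note: 0% = DMSO wells and 100% = biotin wells as full block of FRET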
Target sequence (Q9Y5X4 whole entry, looked up): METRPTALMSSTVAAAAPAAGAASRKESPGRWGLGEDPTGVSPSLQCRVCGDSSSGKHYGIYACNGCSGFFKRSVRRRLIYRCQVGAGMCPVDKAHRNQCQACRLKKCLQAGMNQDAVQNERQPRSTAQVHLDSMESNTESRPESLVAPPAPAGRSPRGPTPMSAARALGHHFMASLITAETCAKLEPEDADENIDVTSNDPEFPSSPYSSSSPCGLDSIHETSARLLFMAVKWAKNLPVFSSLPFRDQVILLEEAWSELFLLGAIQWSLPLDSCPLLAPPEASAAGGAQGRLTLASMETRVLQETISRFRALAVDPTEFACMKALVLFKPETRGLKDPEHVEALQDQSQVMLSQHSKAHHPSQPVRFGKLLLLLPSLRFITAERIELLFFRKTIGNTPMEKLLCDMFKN
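System: GST-NR2E3 and biotin-RetCOR proteins; probe or stimulus: 7 nM biotin-RetCOR; doses: compound at 4.8 µM, single dose; schedule: Compound–protein incubation for 5 h at 4 °C; detection: time-resolved FRET; read-out: percent inhibition; controls: biotin wells as high control, 0.6% DMSO wells as low control; format: 1536-well plates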
NR1D1 modulator: modulates human Rev-erb alpha binding to DNA. P20393. Rev-erbα–FITC-DNA binding, fluorescence polarization, 90 min. 370,000 compounds, 0.79% hits. AID 1259318. activity, % at 10 µM;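 active = activity above about 14%, limit read from the data; passing the limit was not always enough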;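 note: 0% = DMSO wells with 35 nM protein and 100% = DMSO wells with 750 nM protein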
PG9 Ab binder: small molecules binding HIV-1 gp120 antibody PG9; TR-FRET gp120-PG9 antibody binding; inhibition, % at 6.7 µM; 360,000 compounds, 0.43% hits; in the data active = inhibition above about 8.5%
NR2E3 ag-2: agonists of human NR2E3 nuclear receptor. Q9Y5X4. CHO-S Gal4-NCOR/VP16-NR2E3 two-hybrid, luciferase. inhibition of corepressor binding, % at 3.98 µM. 360,000 compounds, 0.35% hits;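 active = inhibition above the mean of all tested compounds plus 3 SD, cut at about 70% in these data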;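 note: 0% = DMSO with NR2E3 transfected cells and 100% = cells lacking NR2E3 construct; higher means lower luciferase signal from less NR2E3 corepressor binding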
PG9 bind confirm: confirmation of small molecules binding HIV-1 gp120 antibody PG9; TR-FRET PG9 antibody binding, biochemical; shares compounds with PG9 Ab binder; 1,500 compounds, 90% hits; AID 651571; inhibition, % at 6.7 µM; in the data active = inhibition above about 9%
PGV04 Ab binding: PGV04 control antibody binding, counter-screen; shares compounds with PG9 Ab binder; TR-FRET PGV04 antibody-gp120 binding, biochemical; inhibition, % at 6.7 µM; 1,500 compounds, 95% hits; AID 651604; in the data active = inhibition above about 9.5%
PG9 binder DR: PG9 antibody binding, dose response | TR-FRET PG9 antibody-gp120 binding inhibition | 95 tested, under 10 active | IC50, µM | shares compounds with PG9 Ab binder; in the data active = IC50 below about 10 µM
PGV04 binding DR: binds control antibody PGV04 in PG9 counter-screen; shares compounds with PG9 Ab binder; AID 651937; TR-FRET binding to control antibody PGV04; 95 compounds, 20% hits; IC50, µM
PG126 DR counter: binds control antibody PG126 in PG9 counter-screen; shares compounds with PG9 Ab binder; TR-FRET binding to antibody PG126, counterscreen; IC50, µM; 95 compounds, 20% hits; AID 651939
Rev-erbA confirm: confirmation of modulators of human Rev-erb alpha DNA binding; 3,000 compounds, 61% hits; activation, % at 25 µM; shares compounds with NR1D1 modulator; AID 1259319; Rev-erb alpha FITC-DNA binding, fluorescence polarization, 90 min;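 active = activation at or above a set limit, or at least 3 SD above the negative control mean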;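 note: 0% = 35 nM protein with DMSO and 100% = 750 nM protein high control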
RORg DNA counter: RORgamma DNA-binding activity, dose-response counter-screen. shares compounds with NR1D1 modulator. purified RORgamma protein-FITC-DNA binding, fluorescence polarization. IC50, µM. 910 compounds, 8% hits. AID 1259320;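 active = Compounds whose fitted half-maximal concentration for disrupting protein-DNA binding is below 10 micromolar; the record names Rev-erb in its text, so the target is in doubt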
* marks the source's active call; other numbers are inactive results; i = inactive; nt = no result given. Hits are enriched below; roughly 1.4% of the tested compounds scored in any of these assays. Cut-off read from the data, not from the text of the source, unless noted: active = IC50 below about 9 µM; inactive = the rest.

SMILES | NR2E3 ag-1 | NR1D1 modulator | PG9 Ab binder | NR2E3 ag-2 | PG9 bind confirm | PGV04 Ab binding | Rev-erbA confirm | others
Cc1nc2sc(C)c(C)c2c(=O)o1 | 1.0 | -3.6 | 0.3 | -13.2 | nt | nt | nt
CC(NC(=S)NC1CCCCC1)c1ccccc1 (centres undefined) | 0.1 | -2.3 | -2.6 | -15.6 | nt | nt | nt
NC(=O)CSc1nnc(-c2ccncc2)n1-c1ccc(Cl)cc1 | 4.0 | -9.8 | 2.0 | 15.0 | nt | nt | nt
O=C(Nc1ccc(F)cc1)c1cc2cc(Cl)ccc2[nH]1 | 4.3 | 43.3* | 11.0* | -54.7 | 12.7* | 21.2* | 7.1
COc1ccc2[nH]c(C(=O)Nc3ccc(F)cc3Br)cc2c1 | -35.6 | 68.5* | 16.0* | -26.6 | 22.5* | 64.8* | 79.0* | RORg DNA counter=>40
Nc1c(C(=O)Nc2ccccc2)sc2nc(N3CCOCC3)c3c(c12)CCCC3 | nt | 0.5 | 3.7 | -148.4 | nt | nt | nt
COC1C(CO)OC(n2c3c(Cl)cccc3c3c4c(c5c6cccc(Cl)c6[nH]c5c32)C(=O)NC4=O)C(O)C1O (centres undefined) | nt | 111.3* | 72.4* | 20.0 | 56.2* | 67.8* | 173.2* | RORg DNA counter=>40
CC(C)c1ccc(Nc2ncc3c(n2)CCN(C(=O)Nc2ccc(F)c(Cl)c2)C3)cc1 | nt | 1.1 | -3.3 | -47.1 | nt | nt | nt
COc1cccc(-n2nnnc2SCC(=O)Nc2ccccc2OC)c1 | 1.2 | -4.9 | 0.0 | 14.9 | nt | nt | nt
CCc1nc(SCC(=O)NCc2ccco2)c2c3c(sc2n1)CCCC3 | 2.5 | 46.1* | 57.0* | -13.9 | 42.2* | 64.3* | 55.3* | RORg DNA counter=>40
O=c1[nH]cnc2c1sc1nc3c(c(-c4ccc(Cl)cc4)c12)CCC3 | -2.4 | 39.1* | 11.0* | -22.0 | 27.6* | 15.7* | 10.2 | PG9 binder DR=i;PGV04 binding DR=6.41*;PG126 DR counter=8.61*
COCc1cc(C)n(CC(=O)OC)c(=O)c1C#N | 0.8 | 5.1 | 0.0 | -41.0 | nt | nt | nt
CCCNC(=O)c1ccc2c(=O)n3c(-c4ccc(C)cc4)csc3nc2c1 | 8.2 | 25.9* | 24.2* | 12.7 | 36.6* | 67.9* | 24.2*
CCCCSc1nc(SCC(=O)NCc2ccco2)c2c3c(sc2n1)COC(C)(CC)C3 (centres undefined) | 2.5 | 39.6* | 11.7* | -14.7 | 10.5* | 16.6* | 28.0*
CCc1nc2ccccc2c(C(=O)OCc2nc3ccccc3c(=O)[nH]2)c1C | nt | 32.4* | 24.6* | -32.7 | 14.0* | 16.8* | 28.1* | RORg DNA counter=>40
CSc1ncccc1C(=O)N1CCC1(C)C(=O)NC(C)C (centres undefined) | nt | -0.5 | -1.8 | -4.7 | nt | nt | nt
COc1ccc(-c2nnc(NC(=O)C(C)C)s2)c(OC)c1 | 12.4 | 38.0* | 12.5* | 1.6 | 20.1* | 30.1* | 28.2* | RORg DNA counter=>40
COc1cccc(-c2nnc3sc(-c4cccs4)nn23)c1 | 0.0 | 41.2* | 39.1* | -59.5 | 32.9* | 57.1* | 13.0
O=[N+]([O-])c1cc(-c2cnc3ccccc3n2)ccc1Oc1ccc(Cl)cc1 | 1.6 | -0.5 | -0.3 | -42.2 | nt | nt | nt
Cc1ccc(S(=O)(=O)N2[C@@H](c3ccc(F)cc3)C(C(=O)O)=CC[C@H]2c2ccc(Cl)cc2)cc1 | 5.4 | -4.5 | 0.1 | -20.6 | nt | nt | nt
CC(C)Cn1c(SCC(=O)N(C)C2CCS(=O)(=O)C2)nc2cc(Cl)ccc2c1=O (centres undefined) | -4.5 | 3.5 | -2.4 | -0.2 | nt | nt | nt
COc1ccc(CCN(C)C(=O)COc2ccc(N(C)S(=O)(=O)c3ccc(C)cc3)cc2)cc1OC | -5.9 | 4.8 | 2.1 | 10.7 | nt | nt | nt
